By IC50 is commonly meant the concentration needed to halve the response being measured. A higher IC50 goes with weaker potency in that assay. Usually Ki stands for a dissociation constant, usually derived from enzyme kinetics or from competition with a known ligand. A low value points to a stronger hold on the target.

For 21 compounds, IC50 and Ki results are on record in ChEMBL document CHEMBL1130279 (J Med Chem, 1997).

For experiment [1], the species on record is Rattus norvegicus. In words: Compound was evaluated for its ability to inhibit uptake of [3H]-dopamine into rat caudate putamen tissue. Format: functional.
Experiment [2] has as its target T1, Sodium-dependent dopamine transporter (Rattus norvegicus, UniProt P23977). In words: Displacement of [3H]WIN-35428 from dopamine transporter in rat caudate putamen tissue. Format: tissue-based. The method in brief:
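Compounds were tested as oxalate salts unless noted; some were hydrochloride or fumarate. Values are mean ± SEM of three experiments, each run in triplicate.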
In general terms: Displacement assays read how much labelled ligand stays bound in the presence of the test substance.

Experiment [3] concerns the target T1, Sodium-dependent dopamine transporter. The experiment can be described thus: Compound was evaluated for its ability to displace [3H]WIN-35428 from dopamine transporter in rat caudate putamen tissue. Format: tissue-based.
The mark [4] stands for this setting: Rattus norvegicus, Caudate-putamen.

T1 sequence (P23977 whole entry): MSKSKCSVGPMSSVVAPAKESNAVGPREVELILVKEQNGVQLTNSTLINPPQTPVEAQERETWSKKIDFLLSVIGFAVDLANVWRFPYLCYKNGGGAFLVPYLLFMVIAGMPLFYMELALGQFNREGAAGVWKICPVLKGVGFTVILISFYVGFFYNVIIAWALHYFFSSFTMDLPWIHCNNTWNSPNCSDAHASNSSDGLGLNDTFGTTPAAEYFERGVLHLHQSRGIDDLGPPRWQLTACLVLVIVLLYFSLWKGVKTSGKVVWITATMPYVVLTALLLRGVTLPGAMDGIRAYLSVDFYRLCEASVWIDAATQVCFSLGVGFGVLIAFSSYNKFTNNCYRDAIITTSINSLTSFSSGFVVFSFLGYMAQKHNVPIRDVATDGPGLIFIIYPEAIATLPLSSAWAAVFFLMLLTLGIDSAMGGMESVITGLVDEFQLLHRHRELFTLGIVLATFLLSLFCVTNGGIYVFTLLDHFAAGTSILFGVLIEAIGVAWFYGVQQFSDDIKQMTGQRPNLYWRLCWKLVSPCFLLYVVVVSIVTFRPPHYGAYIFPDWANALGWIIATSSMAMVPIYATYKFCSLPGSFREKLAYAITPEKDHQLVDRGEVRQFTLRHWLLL

The compound `COC(=O)CC1C(Cc2ccccc2)CC2CCC1N2C` (stereo in doubt; 20a) yielded an IC50 in experiment [1] of 457 nM.
In the case of `CCC[C@H]1CC2[C@@H](CC(=O)OC)[C@@H](Cc3ccccc3)CC1N2C` (stereo in doubt; 20d), the affinity in experiment [2], expressed as Ki, was 7240 nM.
Regarding `COC(=O)C[C@H]1C2C[C@@H](C)C(C[C@@H]1Cc1ccccc1)N2C` (stereo in doubt; 22b), the Ki in experiment [2] was 294 nM. Further, 532 nM corresponded to half-maximal inhibition in experiment [1] (IC50).
Compound `COC(=O)CC1C(Cc2ccccc2)CC2C(Cc3ccccc3)CC1N2C` (stereo unspecified) yielded an inhibition constant Ki in experiment [2] of 3080 nM.
Still for that read-out and setting: the value for `CC[C@@H]1CC2[C@@H](CC(=O)OC)[C@@H](Cc3ccccc3)CC1N2C` (stereo in doubt; 20c) was 1150 nM; that for `COC(=O)C[C@@H]1C2C[C@@H](Cc3ccccc3)C(C[C@@H]1Cc1ccccc1)N2C` (stereo partly specified) was 3080 nM.
As for `COC(=O)C[C@H]1C2C[C@@H](C)C(C[C@@H]1Cc1ccccc1)N2C` (stereo in doubt; 21b), in experiment [2], the affinity, expressed as Ki, was 57 nM. The half-maximal inhibitory concentration (IC50) in experiment [1] was 107 nM.
As for `COC(=O)CC1=C(Cc2ccccc2)CC2C(Cc3ccccc3)CC1N2C` (stereo unspecified), in experiment [2], the affinity corresponds to a Ki of 4830 nM.
Turning to `CC[C@@H]1CC2[C@@H](CC(=O)OC)[C@@H](Cc3ccccc3)CC1N2C` (stereo in doubt; 19c), the Ki in experiment [2] came out at 307 nM.
As to `CCCC[C@@H]1CC2[C@@H](CC(=O)OC)[C@@H](Cc3ccccc3)CC1N2C` (stereo in doubt; 19e), the affinity in experiment [2], expressed as Ki, was 8580 nM.
In turn, `COC(=O)CC1C(Cc2ccccc2)CC2CCC1N2C` (single isomer, unassigned; (+)) showed an inhibition constant Ki in experiment [2] of 60 nM. This compound had an IC50 in experiment [1] of 208 nM.
Turning to `CCCC1CC2C(CC(=O)OC)C(Cc3ccccc3)CC1N2C` (stereo in doubt; 21d), the Ki in experiment [2] amounted to 5850 nM.
As for `COC(=O)[C@@H]1C2CC[C@H](C[C@@H]1c1ccccc1)N2C`, the IC50 in experiment [3] came out at 314 nM; in experiment [1] (setting [4]), 373 nM.
`COC(=O)C[C@@H]1C2CCC(C[C@@H]1Cc1ccccc1)N2C` (stereo partly specified): in experiment [1] (setting [4]), the IC50 was 94 nM.
`CCCC[C@@H]1CC2[C@@H](CC(=O)OC)[C@@H](Cc3ccccc3)CC1N2C` (stereo in doubt; 20e) showed an inhibitory constant (Ki) in experiment [2] of 19700 nM.
`COC(=O)CC1C(Cc2ccccc2)CC2CCC1N2C` (stereo unspecified) returned an inhibition constant (Ki) in experiment [2] of 33 nM. Moreover, in experiment [1], the IC50 was found to be 161 nM.
`CCCC1CC2C(CC(=O)OC)C(Cc3ccccc3)CC1N2C` (stereo in doubt; 22d) came in with a Ki in experiment [2] of 57300 nM.
Still for that read-out and setting: for `CCC1CC2C(CC(=O)OC)C(Cc3ccccc3)CC1N2C` (stereo in doubt; 21c) the value was 3110 nM; for `CCC1CC2C(CC(=O)OC)C(Cc3ccccc3)CC1N2C` (stereo in doubt; 22c), 6210 nM.
The same measure, in the same setting: the value for `COC(=O)C[C@@H]1C2C[C@H](C)C(C[C@@H]1Cc1ccccc1)N2C` (stereo partly specified) was 211 nM; that for `COC(=O)C[C@H]1C2C[C@@H](Cc3ccccc3)C(C[C@@H]1Cc1ccccc1)N2C` (stereo partly specified) was 7590 nM.
